ChEMBL document CHEMBL4145681, “Discovery of Novel Aminotetralines and Aminochromanes as Selective and Competitive Glycine Transporter 1 (GlyT1) Inhibitors” (J Med Chem, 2018)
The source made the active and inactive calls. The calls are words filed in the database; no cut-off is given here.

Key:
[1] = target: T1, Sodium- and chloride-dependent glycine transporter 1 (Homo sapiens, UniProt P48067); test: Displacement of [3H]N-Methyl-SSR504734 from human GlyT1c expressed in cell membranes incubated for 1 hr by liquid scintillation spectrometry
T1 sequence (P48067 whole entry): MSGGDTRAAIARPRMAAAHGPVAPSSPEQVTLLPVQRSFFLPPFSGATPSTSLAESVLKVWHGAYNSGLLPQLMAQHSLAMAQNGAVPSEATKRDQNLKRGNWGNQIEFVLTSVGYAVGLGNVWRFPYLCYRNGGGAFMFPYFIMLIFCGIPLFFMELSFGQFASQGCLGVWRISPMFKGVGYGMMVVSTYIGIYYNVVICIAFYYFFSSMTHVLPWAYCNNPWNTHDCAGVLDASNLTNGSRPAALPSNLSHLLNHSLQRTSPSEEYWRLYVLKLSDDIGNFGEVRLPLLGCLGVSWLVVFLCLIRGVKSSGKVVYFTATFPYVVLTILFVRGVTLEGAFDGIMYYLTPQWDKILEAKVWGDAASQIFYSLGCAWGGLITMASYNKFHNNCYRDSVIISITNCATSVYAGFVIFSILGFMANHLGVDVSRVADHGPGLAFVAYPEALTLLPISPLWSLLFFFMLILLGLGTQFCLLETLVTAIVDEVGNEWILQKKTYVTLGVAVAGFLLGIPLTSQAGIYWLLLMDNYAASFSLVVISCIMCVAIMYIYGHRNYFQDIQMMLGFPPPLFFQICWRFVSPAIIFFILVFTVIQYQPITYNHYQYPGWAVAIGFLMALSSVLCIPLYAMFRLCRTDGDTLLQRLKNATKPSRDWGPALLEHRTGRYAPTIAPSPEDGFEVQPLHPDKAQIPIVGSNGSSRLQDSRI

Mus musculus = test: In-vivo binding affinity to GlyT1 in mouse assessed as target occupancy in forebrains dosed intraperitoneally using [3H]N-methyl-SSR504734 as radioligand after 1 hr by liquid scintillation counting method; format: functional; settings: ip
In short: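 Mice dosed i.p. at several doses; forebrain homogenates then tested ex vivo for binding of a GlyT1 radioligand to give target occupancy, with ED50 for 50% occupancy estimated across the dose range.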

[2] = Solubility in water; format: physicochemical
[3] = fCmax in Sprague-Dawley rat brain at 2 mg/kg, ip measured after 8 to 24 hrs by LC-MS/MS method; format: ADME, organism-based; settings: in vivo
[4] = Permeability in MDCK2-MDR1 cells at 1 uM incubated fro 1 hr by LC-MS/MS method; format: ADME, cell-based, Canis lupus familiaris; settings: dog, MDCK-MDR1; read-out: permeability
[5] = Oral bioavailability in dog; format: ADME, organism-based, Canis lupus familiaris; settings: in vivo
[6] = Oral bioavailability in Sprague-Dawley rat at measured after 8 to 24 hrs by LC-MS/MS method; format: ADME, organism-based; settings: in vivo
[7] = Efflux ratio in MDCK2-MDR1 cells at 1 uM incubated fro 1 hr by LC-MS/MS method; format: ADME, cell-based, Canis lupus familiaris; settings: dog, MDCK-MDR1
[8] = Clearance in human liver microsomes at 0.5 uM incubated up to 30 mins in presence of NADPH by LC-MS/MS method; format: ADME, microsome; settings: read-out: CLH
[9] = Clearance in rat liver microsomes at 0.5 uM incubated up to 30 mins in presence of NADPH by LC-MS/MS method; format: ADME, microsome; settings: read-out: CLH
Cytochrome P450 3A4 = Cytochrome P450 3A4 (Homo sapiens, UniProt P08684); test: Inhibition of CYP3A4 in human liver microsomes in presence of NADPH regeneration mixture using luciferin IPA-OH substrate by P450-Glo assay; format: ADME
[10] = target: T2, Sodium- and chloride-dependent glycine transporter 1 (Homo sapiens) (UniProt P48067); test: Competitive inhibition of GlyT1c (unknown origin) expressed in Xenopus laevis oocytes clamped at -60 mV assessed as reduction in glycine-induced membrane currents at 300 nM pre-treated with glycine for 1 min followed by compound dosing for 3 mins by two-electrode voltage clamp assay; format: cell-based
T2 sequence (whole entry): T1 sequence (P48067 whole entry)
In short: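 Oocytes expressing GlyT1c were stimulated with 10 µM or 3000 µM glycine to evoke transporter current. Compound at 300 nM was added to the glycine solution, and % inhibition of the current was calculated. Mode of inhibition was judged by comparing inhibition at the two glycine levels. Data are mean ± SD, N>4 oocytes.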

[11] = Ratio of free drug level in brain to plasma of Sprague-Dawley rat at 2 mg/kg, ip measured after 8 to 24 hrs by LC-MS/MS method; format: ADME, organism-based
[12] = target: Voltage-gated inwardly rectifying potassium channel KCNH2 (Homo sapiens, UniProt Q12809); test: Inhibition of human ERG
Chain of Voltage-gated inwardly rectifying potassium channel KCNH2 (Q12809 whole entry): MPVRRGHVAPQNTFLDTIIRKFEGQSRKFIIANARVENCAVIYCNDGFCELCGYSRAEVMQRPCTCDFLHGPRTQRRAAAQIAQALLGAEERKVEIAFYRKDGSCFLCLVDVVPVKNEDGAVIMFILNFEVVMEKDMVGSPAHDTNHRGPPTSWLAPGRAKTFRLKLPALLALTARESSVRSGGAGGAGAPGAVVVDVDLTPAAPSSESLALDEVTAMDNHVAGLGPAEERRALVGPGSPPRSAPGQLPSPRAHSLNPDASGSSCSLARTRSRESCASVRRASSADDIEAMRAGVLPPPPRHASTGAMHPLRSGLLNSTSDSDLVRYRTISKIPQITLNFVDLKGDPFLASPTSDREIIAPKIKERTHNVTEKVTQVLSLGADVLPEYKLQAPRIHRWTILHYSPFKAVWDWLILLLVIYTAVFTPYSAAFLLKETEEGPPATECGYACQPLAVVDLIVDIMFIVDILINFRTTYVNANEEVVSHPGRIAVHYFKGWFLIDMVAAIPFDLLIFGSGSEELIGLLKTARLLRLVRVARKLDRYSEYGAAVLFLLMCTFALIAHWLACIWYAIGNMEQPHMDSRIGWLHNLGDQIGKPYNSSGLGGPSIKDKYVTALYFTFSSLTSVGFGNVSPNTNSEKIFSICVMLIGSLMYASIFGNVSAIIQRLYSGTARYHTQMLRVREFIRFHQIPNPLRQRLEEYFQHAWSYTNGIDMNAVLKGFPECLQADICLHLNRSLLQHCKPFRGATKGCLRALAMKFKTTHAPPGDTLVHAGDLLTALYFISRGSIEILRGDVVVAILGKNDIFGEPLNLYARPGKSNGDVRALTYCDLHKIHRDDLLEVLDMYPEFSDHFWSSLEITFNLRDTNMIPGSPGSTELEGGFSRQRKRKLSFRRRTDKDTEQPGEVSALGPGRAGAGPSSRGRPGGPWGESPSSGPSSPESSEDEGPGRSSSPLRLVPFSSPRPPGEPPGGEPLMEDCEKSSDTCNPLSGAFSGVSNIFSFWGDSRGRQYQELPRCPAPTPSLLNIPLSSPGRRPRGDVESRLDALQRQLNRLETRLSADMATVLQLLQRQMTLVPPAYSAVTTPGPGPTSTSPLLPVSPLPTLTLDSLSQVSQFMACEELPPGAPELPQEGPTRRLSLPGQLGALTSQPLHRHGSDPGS

Chain of Cytochrome P450 3A4 (P08684 whole entry): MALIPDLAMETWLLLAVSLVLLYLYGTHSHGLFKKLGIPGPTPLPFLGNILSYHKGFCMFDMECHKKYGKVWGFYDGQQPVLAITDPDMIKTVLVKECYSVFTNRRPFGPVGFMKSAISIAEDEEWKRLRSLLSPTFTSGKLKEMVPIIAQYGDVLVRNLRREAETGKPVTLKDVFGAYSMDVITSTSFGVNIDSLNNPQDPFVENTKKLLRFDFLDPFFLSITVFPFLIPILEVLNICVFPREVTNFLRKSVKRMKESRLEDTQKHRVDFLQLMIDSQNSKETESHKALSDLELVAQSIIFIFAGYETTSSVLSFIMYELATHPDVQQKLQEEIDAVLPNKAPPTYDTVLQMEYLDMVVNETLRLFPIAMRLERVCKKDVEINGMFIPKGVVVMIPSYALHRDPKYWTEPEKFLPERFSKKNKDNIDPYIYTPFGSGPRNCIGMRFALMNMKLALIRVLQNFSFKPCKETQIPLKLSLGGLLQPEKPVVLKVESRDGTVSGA

Structure (SMILES)	Ki [1]	ED50 (Mus musculus)	microsomal CLint at 0.5 µM [8]	microsomal CLint at 0.5 µM [9]	other results
Cn1cnc(S(=O)(=O)NCCOc2ccc3c(c2)[C@@H](Cc2ccc(Cl)cc2)[C@@H](N)CC3)c1 (relative stereo)	1.1 nM				
CCCS(=O)(=O)NCc1ccc2c(c1)[C@@H](Cc1ccccc1)[C@@H](NC)CC2 (relative stereo)		2 mg/kg			
Cn1cnc(S(=O)(=O)NCCOc2ccc3c(c2)[C@@H](Cc2ccccc2)[C@@H](N2CCCC2)CC3)c1	1.2 nM	1.6 mg/kg			solubility [2]: > 1000 µg/mL; fCmax [3]: 2 nM; Papp at 1 h, 1 µM [4]: 17 ×10⁻⁶ cm/s; bioavailability [5]: 49%; bioavailability [6]: 29%; efflux ratio at 1 h, 1 µM [7]: 7.2
CCCCS(=O)(=O)NCCOc1ccc2c(c1)[C@@H](Cc1ccc(Cl)c(Cl)c1)[C@@H](N)CC2 (relative stereo)	136 nM		173 µL/min/mg	35 µL/min/mg	
Oc1ccc2c(c1)C(C1(c3ccc(Cl)cc3)CCC1)NCC2 (stereo not drawn)	124 nM		130 µL/min/mg	343 µL/min/mg	IC50 (Cytochrome P450 3A4): > 10000 nM; inhibition [10]: Active; bioavailability [6]: < 1%
Cn1cnc(S(=O)(=O)NCc2ccc3c(c2)[C@@H](Cc2ccccc2)[C@@H](N2CCC2)CC3)c1 (relative stereo)	3 nM	1.8 mg/kg			bioavailability [5]: 75%; bioavailability [6]: 51%
CCCS(=O)(=O)NCCOc1ccc2c(c1)[C@@H](Cc1ccc(Cl)c(Cl)c1)[C@@H](N)CC2 (relative stereo)	35 nM		95 µL/min/mg	17 µL/min/mg	IC50 (Cytochrome P450 3A4): > 10000 nM; inhibition [10]: Active; Kp uu [11]: 0.05; bioavailability [6]: 31%
Cn1cnc(S(=O)(=O)NCCOc2ccc3c(c2)[C@@H](Cc2ccccc2)[C@@H](NCC(F)(F)F)CC3)c1 (relative stereo)	69 nM		69 µL/min/mg	125 µL/min/mg	efflux ratio at 1 h, 1 µM [7]: 1.4
N[C@H]1CCc2ccc(OCCNS(=O)(=O)c3ccccc3)cc2[C@H]1Cc1ccc(Cl)c(Cl)c1	660 nM		78 µL/min/mg	40 µL/min/mg	
CCCS(=O)(=O)NC1CN(c2ccc3c(c2)[C@@H](Cc2ccccc2)[C@@H](N2CCC2)CO3)C1 (relative stereo)	44 nM		< 23 µL/min/mg	66 µL/min/mg	efflux ratio at 1 h, 1 µM [7]: 0.9
Cn1cnc(S(=O)(=O)NCCOc2ccc3c(c2)[C@@H](Cc2ccccc2)[C@@H](N)CC3)c1 (relative stereo)	3.6 nM				
Cn1cnc(S(=O)(=O)NCCOc2ccc3c(c2)[C@@H](Cc2ccccc2)[C@@H](N2CCC2)CO3)c1	3.3 nM		277 µL/min/mg	37 µL/min/mg	efflux ratio at 1 h, 1 µM [7]: 3.5
O=S(=O)(CC1CC1)NCCOc1ccc2c(c1)[C@@H](Cc1ccccc1)[C@@H](N1CCC1)CO2 (relative stereo)	940 nM		940 µL/min/mg	239 µL/min/mg	
CCCS(=O)(=O)NCc1ccc2c(c1)[C@@H](Cc1ccccc1)[C@@H](N1CCC1)CC2 (relative stereo)			122 µL/min/mg	302 µL/min/mg	
O=S(=O)(CC1CC1)NC1CN(c2ccc3c(c2)[C@@H](Cc2ccccc2)[C@@H](N2CCC2)CO3)C1 (relative stereo)	18 nM		< 23 µL/min/mg	130 µL/min/mg	IC50 [12]: 11400 nM; efflux ratio at 1 h, 1 µM [7]: 1
CCCS(=O)(=O)N[C@@H]1CCN(c2ccc3c(c2)[C@@H](Cc2ccccc2)[C@@H](N2CCC2)CC3)C1=O	28 nM		< 23 µL/min/mg	33 µL/min/mg	IC50 [12]: 4500 nM; efflux ratio at 1 h, 1 µM [7]: 1.6
Cn1cnc(S(=O)(=O)NCCOc2ccc3c(c2)[C@@H](Cc2ccc(Cl)c(Cl)c2)[C@@H](N)CC3)c1 (relative stereo)	2.6 nM	> 20 mg/kg	36 µL/min/mg	10 µL/min/mg	
CCCS(=O)(=O)NCCOc1ccc2c(c1)C(C1(c3ccc(Cl)cc3)CCC1)NCC2 (stereo not drawn)	3 nM		620 µL/min/mg	450 µL/min/mg	IC50 (Cytochrome P450 3A4): 620 nM; inhibition [10]: Active; Kp uu [11]: 0.54; bioavailability [6]: 7%
Cn1cc(S(=O)(=O)NCCOc2ccc3c(c2)[C@@H](Cc2ccc(Cl)c(Cl)c2)[C@@H](N)CC3)cn1 (relative stereo)	1.2 nM	> 20 mg/kg	44 µL/min/mg	49 µL/min/mg	fCmax [3]: 0.2 nM
Cn1cnc(S(=O)(=O)NCCOc2ccc3c(c2)[C@@H](Cc2cccc(C(F)(F)F)c2)[C@@H](N)CC3)c1 (relative stereo)	0.8 nM				
CS(=O)(=O)NCCOc1ccc2c(c1)[C@@H](Cc1ccc(Cl)c(Cl)c1)[C@@H](N)CC2 (relative stereo)	141 nM		25 µL/min/mg	39 µL/min/mg	
CN[C@H]1CCc2ccc(OCCNS(=O)(=O)CC3CC3)cc2[C@H]1Cc1ccccc1	1.2 nM	1.4 mg/kg			fCmax [3]: 2.3 nM; bioavailability [6]: 22%
Cn1cnc(S(=O)(=O)NCCOc2ccc3c(c2)[C@@H](Cc2cc(F)cc(Cl)c2)[C@@H](N)CC3)c1 (relative stereo)	1.2 nM				
CCCS(=O)(=O)NC1CN(c2ccc3c(c2)[C@@H](Cc2ccccc2)[C@@H](N2CCC2)CC3)C1	2.6 nM		< 23 µL/min/mg	42 µL/min/mg	IC50 [12]: 6800 nM; efflux ratio at 1 h, 1 µM [7]: 1.4
N[C@H]1CCc2ccc(OCCNS(=O)(=O)c3cccs3)cc2[C@H]1Cc1ccc(Cl)c(Cl)c1 (relative stereo)	163 nM		99 µL/min/mg	95 µL/min/mg	
N[C@H]1CCc2ccc(OCCNS(=O)(=O)CC3CC3)cc2[C@H]1Cc1ccc(Cl)c(Cl)c1 (relative stereo)	5.7 nM	14 mg/kg	92 µL/min/mg	25 µL/min/mg	
N[C@H]1CCc2ccc(OCCNS(=O)(=O)C3CCC3)cc2[C@H]1Cc1ccc(Cl)c(Cl)c1 (relative stereo)	32 nM		55 µL/min/mg	49 µL/min/mg	
O=S(=O)(CC1CC1)NCCOc1ccc2c(c1)[C@@H](Cc1ccccc1)[C@@H](N1CCC1)CC2	2.6 nM	0.5 mg/kg	113 µL/min/mg	137 µL/min/mg	fCmax [3]: 9.9 nM; IC50 [12]: 80 nM; Kp uu [11]: 0.8; bioavailability [6]: 8%; efflux ratio at 1 h, 1 µM [7]: 1.6
Cn1cnc(S(=O)(=O)NCCOc2ccc3c(c2)[C@@H](Cc2ccccc2Cl)[C@@H](N)CC3)c1 (relative stereo)	75 nM				
Cn1cnc(S(=O)(=O)NCCOc2ccc3c(c2)[C@@H](Cc2cccc(Cl)c2)[C@@H](N)CC3)c1 (relative stereo)	1.5 nM	15 mg/kg			
